Test results reported in ChEMBL document CHEMBL3860039, “Structure-Activity Relationship and Signaling of New Chimeric CXCR4 Agonists” (J Med Chem, 2016).

Assays:
Type in all cases: cell-based
[1] = biological target: T1, C-X-C chemokine receptor type 4 (Homo sapiens, UniProt P61073); experiment: Agonist activity at CXCR4 in human REH cells assessed as optimal concentration causing maximum induction of chemotaxis incubated for 3 hrs by transwell migration assay
How it was run: (§1)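 REH acute lymphoblastic B-cell leukaemia cells washed in RPMI; 100 000 cells in RPMI + 0.2% BSA seeded on top of 5 μm pore polycarbonate transwell, peptide dilutions in same medium in bottom chamber; 3 h, 37 °C, 5% CO2. Migrated cells in lower chamber counted by automated counter, expressed as % of seeded cells; peak = concentration giving maximal migration. Three experiments in triplicate.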

[2] = biological target: T1, C-X-C chemokine receptor type 4; experiment: Agonist activity at HA-tagged human CXCR4 receptor expressed in HEK293 cells co-transfected with Galphai1-91-RlucII, Gbeta1, and GFP10-G-gamma1 incubated for 7 mins by Galpha1 protein activation-based BRET assay
How it was run: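 HEK293 cells (3 × 10^6 per 100 mm dish) co-transfected via polyethylenimine with HA-hCXCR4 plus Gαi1-91-RlucII, Gβ1, GFP10-Gγ1; replated at 24 h, 100 000 cells/well. At 48 h, washed in HBSS/0.1% BSA, exposed to ligand 10−12 to 10−5 M for 7 min, then coelenterazine-400A 5 μM final; BRET2 515/400 nm ratio. EC50 (Gαi dissociation) and Emax from three experiments in triplicate.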

[3] = biological target: T1, C-X-C chemokine receptor type 4; experiment: Agonist activity at CXCR4 in human REH cells assessed as induction of chemotaxis incubated for 3 hrs by transwell migration assay; how it was run: as §1
[4] = biological target: T1, C-X-C chemokine receptor type 4; experiment: Displacement of [125I]-CXCL12 from HA-tagged human recombinant CXCR4 expressed in HEK293 cells incubated for 1 hr by gamma-radiation counting analysis

T1 sequence (P61073 whole entry): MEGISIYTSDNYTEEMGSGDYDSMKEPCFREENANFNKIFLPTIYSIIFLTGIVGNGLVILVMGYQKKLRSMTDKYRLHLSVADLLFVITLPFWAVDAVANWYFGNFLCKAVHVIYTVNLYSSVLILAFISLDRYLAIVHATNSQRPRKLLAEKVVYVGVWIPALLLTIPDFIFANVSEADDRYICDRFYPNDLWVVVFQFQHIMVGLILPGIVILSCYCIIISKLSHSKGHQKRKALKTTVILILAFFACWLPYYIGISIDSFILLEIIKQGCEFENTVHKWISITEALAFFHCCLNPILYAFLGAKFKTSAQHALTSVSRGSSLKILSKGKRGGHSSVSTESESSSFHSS

SMILES | Activity [1] | EC50 [2] | Emax [2] | %max [3] | IC50 [4]
CC(C)C[C@H](NC(=O)[C@H](CO)NC(=O)[C@@H](NC(=O)[C@@H]1CCCN1C(=O)[C@@H](N)CCCCN)C(C)C)C(=O)N[C@@H](C)C(=O)N[C@@H](Cc1ccc(O)cc1)C(=O)N[C@@H](CCCNC(=N)N)C(=O)N[C@@H](CO)C(=O)N[C@@H](C)C(=O)NCCCC[C@H](NC(=O)[C@@H]1CSSC[C@H](NC(=O)[C@H](Cc2ccc3ccccc3c2)NC(=O)[C@H](CCCNC(=N)N)NC(=O)[C@@H](N)CCCNC(=N)N)C(=O)N[C@@H](Cc2ccc(O)cc2)C(=O)N[C@@H](CCCNC(=N)N)C(=O)N[C@@H](CCCCN)C(=O)N[C@H](CCCCN)C(=O)N2CCC[C@H]2C(=O)N[C@@H](Cc2ccc(O)cc2)C(=O)N[C@@H](CCCNC(=N)N)C(=O)N[C@@H](CCCNC(=N)N)C(=O)N1)C(=O)O | 10000 nM | 144 nM | 19% | 11.4% | 368 nM
CC(C)C[C@H](NC(=O)[C@H](CO)NC(=O)[C@H](C)NC(=O)[C@@H]1CCCN1C(=O)[C@@H](N)CCCCN)C(=O)N[C@@H](CO)C(=O)N[C@@H](Cc1ccc(O)cc1)C(=O)N[C@@H](CCCNC(=N)N)C(=O)N[C@@H](CO)C(=O)N[C@@H](C)C(=O)NCCCC[C@H](NC(=O)[C@@H]1CSSC[C@H](NC(=O)[C@H](Cc2ccc3ccccc3c2)NC(=O)[C@H](CCCNC(=N)N)NC(=O)[C@@H](N)CCCNC(=N)N)C(=O)N[C@@H](Cc2ccc(O)cc2)C(=O)N[C@@H](CCCNC(=N)N)C(=O)N[C@@H](CCCCN)C(=O)N[C@H](CCCCN)C(=O)N2CCC[C@H]2C(=O)N[C@@H](Cc2ccc(O)cc2)C(=O)N[C@@H](CCCNC(=N)N)C(=O)N[C@@H](CCCNC(=N)N)C(=O)N1)C(=O)O | 10 nM | 92 nM | 50% | 30% | 56 nM
CC(C)C[C@H](NC(=O)[C@H](CO)NC(=O)[C@@H](NC(=O)[C@@H]1CCCN1C(=O)[C@@H](N)CCCCN)C(C)C)C(=O)N[C@@H](CO)C(=O)N[C@@H](Cc1ccc(O)cc1)C(=O)N[C@@H](CCCNC(=N)N)C(=O)N[C@@H](C)C(=O)N[C@@H](C)C(=O)NCCCC[C@H](NC(=O)[C@@H]1CSSC[C@H](NC(=O)[C@H](Cc2ccc3ccccc3c2)NC(=O)[C@H](CCCNC(=N)N)NC(=O)[C@@H](N)CCCNC(=N)N)C(=O)N[C@@H](Cc2ccc(O)cc2)C(=O)N[C@@H](CCCNC(=N)N)C(=O)N[C@@H](CCCCN)C(=O)N[C@H](CCCCN)C(=O)N2CCC[C@H]2C(=O)N[C@@H](Cc2ccc(O)cc2)C(=O)NC(CCCNC(=N)N)C(=O)N[C@@H](CCCNC(=N)N)C(=O)N1)C(=O)O (stereo not given in full) | 1000 nM | 111 nM | 21% | 19% | 137 nM
